Assay results from paper PMC10454840 (Drug Design, Development and Therapy, 2023).

Experiments:
E. granulosus s.s. PSCs = assay: In vitro drug treatment of PSCs, viability by 1% eosin staining; assay type: cell-based, Echinococcus granulosus sensu stricto; conditions: Echinococcus granulosus, 48 h, read-out: viability of PSCs
In short: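 Protoscoleces came from sheep cysts. They were washed in PBS, digested with 1% pepsin for 30 min and cultured in RPMI 1640 with 10% FBS and penicillin/streptomycin at 37 °C, 5% CO2 for 3 days, with viability above 98%. Wells held 200 PSCs. Compounds came from 20 mM DMSO stocks, at 40 μM final for screening, then 40–240 μM. The control was 1% DMSO. After 48 h, 1% eosin marked dead PSCs red. Three independent experiments, mean ± S.D.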

[1] = tested on: cysts from E. granulosus s.s.-infected mice; assay: TEM observation of cysts from treated infected mice; assay type: in vivo, Kunming mice; conditions: 50 mg/kg, oral, 28 days
In short: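 Female Kunming mice, 8 weeks old, were infected intraperitoneally with 50 in vitro-derived microcysts. Infection was confirmed by B-mode ultrasound at 6 months, and mice were randomised into groups of 6. Test compound was given in 0.5% CMC-Na by daily oral gavage (0.1 mL/10 g) for 28 days against a vehicle control. Peritoneal cysts were isolated, and randomly selected cysts were examined by TEM.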

PC12 cells [2] = assay: MTT cytotoxicity assay in PC12 cells; assay type: cell-based; conditions: 200 μM, 48 h
In short: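 PC12 cells in log phase were grown in RPMI 1640 with 10% horse serum, 5% FBS and penicillin/streptomycin, then seeded at 1×10^4 per well and settled for 12 h at 37 °C, 5% CO2. Compounds were added at 6.25–200 μM final, in triplicate, with a DMSO control, for 48 h. Serum-free medium plus MTT followed for 4 h, then formazan lysate and absorbance at 570 nm. Inhibition = [1−(ODtreated−ODblank)/(ODcontrol−ODblank)]×100%.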

[3] = tested on: E. granulosus s.s.-infected mice; assay: Drug treatment of E. granulosus s.s.-infected mice, cyst weight; assay type: in vivo, Kunming mice; conditions: 50 mg/kg/day oral, 28 days
[4] = Acute toxicity study in mice; conditions: both, Kunming, mouse, in vivo, po, single oral dose
PC12 cells [5] = assay: Hoechst 33342 staining assay of PC12 cell apoptosis; assay type: cell-based; conditions: 200 μM, 48 h
In short: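 PC12 cells seeded at 1×10^5/well in 6-well plates and grown at 37 °C, 5% CO2 to 70–80% confluence. Test compound at 200 μM for 48 h, with a DMSO control group. Medium removed, Hoechst staining solution added for 30 min at 37 °C, cells washed three times with PBS, and nuclear morphology viewed by inverted fluorescence microscopy.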

Structure (SMILES): CCCSc1ccc2nc(NC(=O)OC)[nH]c2c1 [ABZ, Albendazole]
- viability at 40 µM (E. granulosus s.s. PSCs): 94.8 ± 5%
- cyst ultrastructure (TEM) [1]: fewer microtriches and an unclear germinal layer structure but clear nuclei

Structure (SMILES): COc1ccc2c(c1)[nH]c1c(C)nccc12 [HM, 7-methoxy-1-methyl-9H-pyrido[3,4-b] indole]
- PC12 cell viability inhibition (PC12 cells [2]): 87.02 ± 5.65%
- cyst weight [3]: 6.53 ± 1.56 g
- LD50 at 14 days [4]: 447 mg/kg
- PC12 cell nuclei / morphology (apoptosis) (PC12 cells [5]): reduced number of cells with varying morphological sizes and significantly denser granules or bright blue fluorescence
- viability at 40 µM (E. granulosus s.s. PSCs): 94.7 ± 4.52%
- cyst ultrastructure (TEM) [1]: fewer microtriches and an unclear germinal layer structure but clear nuclei
